Activity calls are given as the source filed them. No cut-off for these calls is given here.
What was measured:
Staphylococcus aureus [1] = assay: Antibacterial activity against methicillin resistant Staphylococcus aureus ATCC BAA-1556 incubated for 24 hrs by checkerboard assay; assay type: functional
Pseudomonas aeruginosa = assay: Antibacterial activity against Pseudomonas aeruginosa ATCC […] incubated for 24 hrs by checkerboard assay; assay type: functional
Klebsiella pneumoniae = assay: Antibacterial activity against Klebsiella pneumoniae ATCC BAA-1705 incubated for 24 hrs by checkerboard assay; assay type: functional
[2] = Membrano-lytic effect in mammalian membrane mimic DOPC/cholesterol (10:1) large unilamellar vesicles assessed as calcein leakage measured at 50 microg/ml measured after 100 mins by multimode microplate reader assay; assay type: cell membranes; settings: dose 50.0 µg/ml
In short: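 Calcein (70 mM) loaded into extruded 100 nm LUVs: DOPC:DOPG 7:3 (w/w) as the bacterial mimic, DOPC/cholesterol 10:1 (w/w) as the mammalian mimic. Free dye removed by gel filtration. Liposomes at 40 μM final lipid in PBS mixed 1:1 with peptide (5–50 μg/mL). Fluorescence (ex 490/em 520 nm) read every 10 min for 100 min; Triton X-100 defines 100% release. Triplicate.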

Staphylococcus aureus [3] = assay: Induction of resistance development in Staphylococcus aureus ATCC 29213 assessed as increase in MIC by microtiter plate reader assay; assay type: functional, organism-based
In short: (§1)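 Serial passage resistance assay with 2-fold microdilution MICs in 96-well plates. Each passage takes the well with the highest concentration still permitting growth, adjusts it to 0.5 McFarland, and dilutes it to a final 5 × 10^5 CFU/mL for the next passage. Eighteen passages; MIC recorded at each. Triplicate.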

Staphylococcus aureus [4] = assay: Induction of resistance development in methicillin resistant Staphylococcus aureus ATCC BAA-1556 assessed as increase in MIC by microtiter plate reader assay; assay type: functional, organism-based; in short: as §1
Escherichia coli [5] = assay: Induction of resistance development in Escherichia coli ATCC 25922 assessed as increase in MIC by microtiter plate reader assay; assay type: functional, organism-based
Escherichia coli [6] = assay: Induction of resistance development in Escherichia coli ATCC BAA-2452 assessed as increase in MIC by microtiter plate reader assay; assay type: functional, organism-based; in short: as §1
[7] = Hemolytic activity in human RBC incubated for 2 hrs by spectrophotometric assay; assay type: toxicity, cell-based, Erythrocyte; settings: human red blood cells (RBC)
In short: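 Human RBCs with buffy coat removed, washed in PBS pH 7.4. Two-fold peptide dilutions in PBS mixed 1:1 with 4% (v/v) RBC suspension. Incubation 2 h at 37 °C without agitation, then centrifugation. Supernatant hemoglobin read at 567 nm. PBS set 0% and 1% Triton X-100 set 100% lysis. Triplicate.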

[8] = Therapeutic index, ratio of HC50 for human RBC to MIC for methicillin resistant Staphylococcus aureus ATCC BAA-1556
In short: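 Human RBCs washed in PBS pH 7.4 and mixed 1:1 with two-fold peptide dilutions (4% v/v suspension), 2 h at 37 °C. Hemoglobin in supernatant read at 567 nm against PBS (0%) and 1% Triton X-100 (100%). HC50 is the concentration giving 50% hemolysis. Index is HC50 divided by MIC against MRSA.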

C[C@@H](O)[C@H]1C(=O)N2C(C(=O)O)=C(S[C@@H]3CN[C@H](C(=O)N(C)C)C3)[C@H](C)[C@H]12 [MEROPENEM]
MIC (Staphylococcus aureus [1]): 32 µg/mL | MIC (Pseudomonas aeruginosa): 32 µg/mL | MIC (Klebsiella pneumoniae): 256 µg/mL

CCCCCCCCCC(=O)N[C@@H](Cc1c[nH]c2ccccc12)C(=O)N[C@H](CC(N)=O)C(=O)N[C@@H](CC(=O)O)C(=O)N[C@@H]1C(=O)NCC(=O)N[C@@H](CCCN)C(=O)N[C@@H](CC(=O)O)C(=O)N[C@H](C)C(=O)N[C@@H](CC(=O)O)C(=O)NCC(=O)N[C@H](CO)C(=O)N[C@@H]([C@H](C)CC(=O)O)C(=O)N[C@@H](CC(=O)c2ccccc2N)C(=O)O[C@@H]1C
Activity [2]: 7% | Activity (Staphylococcus aureus [3]): Active | Activity (Staphylococcus aureus [4]): Active | Activity (Escherichia coli [5]): Active | Activity (Escherichia coli [6]): Active

N=C(N)NCCC[C@@H]1NC(=O)[C@H](CCCNC(=N)N)NC(=O)[C@H](CCCNC(=N)N)NC(=O)[C@H](Cc2c[nH]c3ccccc23)NC(=O)[C@H](Cc2c[nH]c3ccccc23)NC(=O)[C@H](Cc2c[nH]c3ccccc23)NC(=O)[C@H](Cc2c[nH]c3ccccc23)NC(=O)[C@H](Cc2c[nH]c3ccccc23)NC(=O)[C@H](CCCNC(=N)N)NC1=O
HC50 at 2 h [7]: 100 µg/mL | TI [8]: 12.5

Source: ChEMBL document CHEMBL5236607, “Membrane-Active Cyclic Amphiphilic Peptides: Broad-Spectrum Antibacterial Activity Alone and in Combination with Antibiotics” (J Med Chem, 2022)
